# Results reported in publication PMC6626684 (Biochemical and biophysical research communications, 2019).
# Tests used:
# [1] = biological target: WT mTRPV1 (Mus musculus, UniProt Q704Y3); test: Live-cell calcium fluorescence imaging; type: cell-based
# [2] = biological target: mTRPV1 T551V (Mus musculus, UniProt Q704Y3, T551V); test: Live-cell calcium fluorescence imaging; type: cell-based; details: for Hill slope factor: calcium imaging, T551V
# [3] = biological target: mTRPV1 E571A (Mus musculus, UniProt Q704Y3, E571A); test: Live-cell calcium fluorescence imaging; type: cell-based
# Chain of mTRPV1 E571A (Q704Y3 whole entry E571A): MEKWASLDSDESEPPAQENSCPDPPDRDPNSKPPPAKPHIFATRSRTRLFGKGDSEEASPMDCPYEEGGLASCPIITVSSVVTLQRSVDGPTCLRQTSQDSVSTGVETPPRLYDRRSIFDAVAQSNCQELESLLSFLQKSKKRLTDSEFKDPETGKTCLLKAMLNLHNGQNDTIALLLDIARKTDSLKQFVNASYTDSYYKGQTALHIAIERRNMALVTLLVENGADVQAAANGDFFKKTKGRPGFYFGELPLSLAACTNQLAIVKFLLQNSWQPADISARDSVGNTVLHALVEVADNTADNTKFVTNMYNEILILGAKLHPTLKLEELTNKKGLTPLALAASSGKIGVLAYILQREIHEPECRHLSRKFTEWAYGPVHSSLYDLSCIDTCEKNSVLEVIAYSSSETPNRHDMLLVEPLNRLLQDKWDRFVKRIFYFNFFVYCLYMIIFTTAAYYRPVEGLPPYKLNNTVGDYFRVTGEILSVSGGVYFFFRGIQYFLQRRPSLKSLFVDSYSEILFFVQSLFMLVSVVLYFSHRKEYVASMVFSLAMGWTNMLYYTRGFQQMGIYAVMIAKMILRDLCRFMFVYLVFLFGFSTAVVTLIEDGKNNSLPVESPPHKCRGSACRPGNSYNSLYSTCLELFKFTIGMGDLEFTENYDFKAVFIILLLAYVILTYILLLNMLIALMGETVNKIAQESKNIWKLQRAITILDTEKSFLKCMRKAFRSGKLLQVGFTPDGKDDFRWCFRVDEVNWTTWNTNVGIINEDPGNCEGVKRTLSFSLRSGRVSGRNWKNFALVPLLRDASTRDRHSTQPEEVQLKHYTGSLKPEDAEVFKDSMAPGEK
# [4] = biological target: T1, WT TRPV1 (Mus musculus, UniProt Q704Y3); test: Single-channel inside-out patch-clamp recording, WT channel; type: cell-based; details: for Hill slope factor: electrophysiology
# T1 sequence (Q704Y3 whole entry): as the sequence (Q704Y3 whole entry E571A) above, with A571E counted along it
# [5] = biological target: TRPV1 T551V (Mus musculus, UniProt Q704Y3, T551V); test: Single-channel inside-out patch-clamp recording, T551V mutant; type: cell-based; details: for Hill slope factor: electrophysiology; for Hill slope factor / open probability: T551V
# Chain of TRPV1 T551V (Q704Y3 whole entry T551V): as the sequence (Q704Y3 whole entry E571A) above, with T551V, A571E counted along it
# [6] = biological target: TRPV1 E571A (Mus musculus, UniProt Q704Y3, E571A); test: Single-channel inside-out patch-clamp recording, E571A mutant; type: cell-based; details: for Hill slope factor: electrophysiology, E571A
# Chain of TRPV1 E571A (Q704Y3 whole entry E571A): as the sequence (Q704Y3 whole entry E571A) above
# [7] = biological target: TRPV1 T671V (Mus musculus, UniProt Q704Y3, T671V); test: Single-channel inside-out patch-clamp recording, T671V mutant; type: cell-based
# Chain of TRPV1 T671V (Q704Y3 whole entry T671V): as the sequence (Q704Y3 whole entry E571A) above, with A571E, T671V counted along it
# [8] = biological target: T1, WT TRPV1; details: mTRPV1; cited from earlier work
# [9] = biological target: T2, TRPV1 T671S (Mus musculus, UniProt Q704Y3, T671S); details: capsaicin stimulation; cited from earlier work
# T2 sequence (Q704Y3 whole entry T671S): as the sequence (Q704Y3 whole entry E571A) above, with A571E, T671S counted along it
# [10] = psychophysical tests; cited from earlier work
# [11] = tested on: non-transfected HEK293 cells; test: Calcium imaging control in non-transfected cells; type: cell-based
# [12] = biological target: T2, TRPV1 T671S; test: Single-channel inside-out patch-clamp recording, T671S mutant; type: cell-based; details: most piperine concentrations tested
# How it was run: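 HEK293 cells transiently transfected (Lipofectamine 2000) with eYFP-fused mouse TRPV1 mutant, used 1–2 days later. Inside-out patches held at 0 mV for 50 ms, stepped to +80 mV for 1 s. Symmetrical 130 mM NaCl, 0.2 mM EDTA, 3 mM HEPES pH 7.2, no Ca2+, 25°C. Filtered at 2.25 kHz, sampled at 10 kHz. Po from Gaussian fits to all-point histograms; patches with >2 channels discarded. Repeated-measures two-way ANOVA.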
# Chain of WT mTRPV1 (Q704Y3 whole entry): as the sequence (Q704Y3 whole entry E571A) above, with A571E counted along it
# Chain of mTRPV1 T551V (Q704Y3 whole entry T551V): as the sequence (Q704Y3 whole entry E571A) above, with T551V, A571E counted along it
SMILES,EC50 [1],"Hill slope factor ([1]; calcium imaging, WT)",EC50 [2],Hill slope factor [2],EC50 [3],"Hill slope factor ([3]; calcium imaging, E571A)",Hill slope factor ([4]; WT),EC50 [5],Hill slope factor [5],EC50 [6],Hill slope factor [6],relative pungency-taste threshold [10],other results
COc1cc(CNC(=O)CCCC/C=C/C(C)C)ccc1O [capsaicin],0.1 ± 0.002 µM,1.9,1 ± 0.02 µM,3.3,1 ± 0.04 µM,3.0,1.9,1.4 ± 0.03 µM,3.3,1.3 ± 0.03 µM,3.0,0.6 µM,currents from the same patches ([7]; capsaicin (10 μM)): robust currents; maximum open probability [8]: above 90%; channel activity of T671S when stimulated [9]: wildtype-like activities
"Oc1cc2c(cc1O)CN(C(=S)NCCc1ccc(Cl)cc1)CCC2 [CZP, capsazepine]",,,,,,,,,,,,,"inhibition of fluorescence intensity increase induced by 10 μM piperine ([1]; 10 μM CZP with 10 μM piperine, calcium imaging): almost completely inhibited"
"O=C(/C=C/C=C/c1ccc2c(c1)OCO2)N1CCCCC1 [piperine, Piperine]",3.3 ± 0.7 µM,2.2,5.1 ± 0.7 µM,1.3,3.5 ± 0.5 µM,2.2,2.2,93.5 ± 15.1 µM,0.9,277 ± 36.5 µM,0.7,10.5 µM,"fluorescence intensity of the cells at 30 μM ([1]; 30 μM piperine, WT, consistent with channel desensitization): decreased; efficacy ([1]; calcium imaging, WT, normalized to 10 μM capsaicin response): 82.7 ± 5.7%; fluorescence signal at 30 μM ([2]; 30 μM piperine, T551V expressing cells): decreased substantially; fluorescence signal at 30 μM ([3]; 30 μM piperine, E571A expressing cells): decreased substantially; efficacy ([3]; calcium imaging, E571A, normalized to 10 μM capsaicin response): 77.1 ± 7.3%; non-specific effects in untransfected cells [11]: no detectable non-specific effects; EC50 [4]: 252 ± 38.1 µM; open probability (Po) ([4]; 30 μM piperine, WT): 10%; maximal Po predicted by extrapolation ([4]; WT, extrapolation of Hill fit): about 36%; open probability ([5]; 10 μM piperine): 12.3 ± 2.2%; open probability ([5]; 30 μM piperine): 25.8 ± 5.1%; Emax ([6]; read-out: maximum activation open probability (estimated)): 22%; open probability compared with wildtype channels [12]: significantly lower; channel activity ([7]; 30 μM piperine): no channel activity; perceived pungency level, times lower than capsaicin [10]: 10-to-100 times"
